Calls of active or inactive are those of the source. No cut-off for these calls is given here.
Assays:
[1] = system: DRG neuron; test: Increase in Ca2+ uptake in mouse DRG neurons at 10 ug/ml by Fura-2 dye-based fluorescence microscopy in presence of KCl relative to control; format: functional
Summary of the method: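 Mouse DRG cells plated in medium with additives and loaded with the Ca2+ dye Fura-2 AM. Compound applied at 10 μg/mL, then 25 mM KCl added. Ca2+ influx compared with control cells in the same well.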

[2] = system: DRG neuron; test: Induction of depolarization of mouse DRG neurons at 10 ug/ml by Fura-2 dye-based fluorescence microscopy; format: functional
Summary of the method: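 Dorsal root ganglion cells were taken from mice, plated in medium with additives and loaded with Fura-2 AM. Intracellular Ca2+ was followed as the read-out while compound was applied at 10 μg/mL. This was followed by 25 mM KCl, with responses compared against control cells in the same well.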

Row | SMILES | Activity [1] | Activity [2]
1 | CC(=O)Cc1cc2c(c(O)c1C(=O)O)-c1cc3c(c(O)c1CC2)C(=O)c1c(O)cc(O)cc1[C@H]3[C@H]1c2cc(O)cc(O)c2C(=O)c2c1cc1c(c2O)CCc2cc(CC(C)=O)c(C(=O)O)c(O)c2-1 (stereo in doubt; 1a) | Active | inactive
2 | CC(=O)Cc1cc2c(c(O)c1C(=O)O)-c1cc3c(c(O)c1CC2)C(=O)c1c(O)cc(O)cc1[C@H]3[C@H]1c2cc(O)cc(O)c2C(=O)c2c1cc1c(c2O)CCc2cc(CC(C)=O)c(C(=O)O)c(O)c2-1 (stereo in doubt; 1b) | Active | inactive

Source: ChEMBL document CHEMBL3352407, “Griseorhodins D-F, neuroactive intermediates and end products of post-PKS tailoring modification in Griseorhodin biosynthesis” (J Nat Prod, 2014)
